Experimental data taken from ChEMBL document CHEMBL4229550, “An antimycobacterial pleuromutilin analogue effective against dormant bacilli” (Bioorg Med Chem, 2018).
≈ marks a conversion by molar mass, not a printed value. Calls of active or inactive are those of the source. No cut-off for these calls is given here.

Tests used:
[1] = Cmax in Balb/c mouse at 3 mg/kg, iv; type: ADME, organism-based; set-up: dose 3 mg/kg, route intravenous; details: in vivo
In short: (§1)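 Single IV dose of 3 mg/kg in BALB/c mice (n = 3). Serum concentration-time data were used to derive t1/2, Cmax and AUC over 0–24 h and to infinity.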

[2] = system: Clostridioides difficile; assay: Bactericidal activity against Clostridium difficile ATCC 700057 incubated for 24 hrs […] by MABA; type: functional; details: ATCC 700057, 24 h
[3] = Half life in Balb/c mouse serum at 30 mg/kg, po; type: ADME, organism-based
In short: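 Single 30 mg/kg oral dose in six BALB/c mice; serum half-life and tmax are derived from the concentration–time profile.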

[4] = Efflux ratio of apparent permeability in human Caco2 cells at 10 uM after 2 hrs by LC-MS/MS analysis; type: ADME, cell-based; details: caco-2, 2 h
[5] = system: Mus musculus; assay: Oral bioavailability in Balb/c mouse at 30 mg/kg; type: ADME, organism-based; details: in vivo
In short: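 Single oral dose of 30 mg/kg in BALB/c mice (n = 6). Serum PK parameters were t1/2, tmax, Cmax and AUC over 0–24 h and to infinity. Oral bioavailability F was calculated against the 3 mg/kg IV dose.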

[6] = system: Staphylococcus aureus; assay: Antibacterial activity against Staphylococcus aureus incubated for 24 hrs under aerobic condition by MABA; type: functional; details: read-out: MIC100
In short: (§2)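 Resazurin was then added from a 0.08% stock for 1 h. MIC100 was the lowest concentration where the dye stayed blue (pink means growth). Absorbance was also read at 570 and 600 nm.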

[7] = system: Staphylococcus aureus; assay: Bactericidal activity against Staphylococcus aureus ATCC 25923 incubated for 24 hrs under aerobic condition by MABA; type: functional; details: ATCC 25923, 24 h
[8] = Selectivity index, ratio of IC50 for African green monkey Vero cells to MIC100 for replicating Mycobacterium tuberculosis H37Rv by MABA; type: toxicity; details: read-out: Selectivity Index
In short: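 Vero cells are cultured in EMEM with 10% FBS and exposed for 72 h to 0.78–200 µg/mL. Medium is switched to phenol-red-free EMEM, MTT is added, and formazan is read at 570 nm to give IC50. The selectivity index is Vero IC50 divided by the MABA MIC.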

[9] = Half life in Sprague-Dawley rat liver microsomes at 500 ng/ml preincubated for 5 mins followed by NADPH addition by C-MS/MS analysis; type: ADME, microsome
[10] = system: Streptococcus salivarius; assay: Bactericidal activity against Streptococcus salivarius ATCC 6301 incubated for 24 hrs under aerobic condition by MABA; type: functional; details: ATCC 6301, 24 h
[11] = system: Vero; assay: Cytotoxicity against African green monkey Vero cells assessed as reduction in cell viability after 72 hrs by MTT assay; type: cell-based; details: Chlorocebus sabaeus
In short: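 Vero cells were grown in complete EMEM with 10% FBS and exposed for 72 h to 0.78–200 µg/mL. The medium was then swapped for phenol-red-free EMEM and MTT was added. Formazan absorbance was read at 570 nm to give IC50.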

[12] = system: Staphylococcus aureus; assay: Bactericidal activity against Staphylococcus aureus BAA 44 incubated for 24 hrs under aerobic condition by MABA; type: functional; details: BAA 44, 24 h
[13] = system: Streptococcus pneumoniae; assay: Bactericidal activity against Streptococcus pneumoniae ATCC 6301 incubated for 24 hrs under aerobic condition by MABA; type: functional; details: ATCC 6301, 24 h
[14] = system: Klebsiella pneumoniae; assay: Bactericidal activity against Klebsiella pneumoniae ATCC 12019 incubated for 24 hrs under aerobic condition by MABA; type: functional; details: ATCC 12019, 24 h
[15] = system: Escherichia coli; assay: Inhibition of protein translation/transcription in Escherichia coli S30 cell extract at 0.5 ug/ml using circular DNA with pBESTluc after 60 mins by luciferase reporter gene assay; type: functional
In short: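 Coupled transcription/translation used E. coli S30 extract, amino acid mix and premix, with the pBESTluc template carrying firefly luciferase under the tac promoter. Compounds were added in DMSO and reactions were started with DNA. Incubation was 60 min at 37 °C, stopped on ice, and luciferase was read after adding assay substrate.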

[16] = system: Staphylococcus aureus; assay: Antibacterial activity against Staphylococcus aureus BAA 2094 incubated for 24 hrs under aerobic condition by MABA; type: functional; details: BAA 2094, 24 h, read-out: MIC100; in short: as §2
[17] = system: Streptococcus pneumoniae; assay: Antibacterial activity against Streptococcus pneumoniae ATCC 6301 incubated for 24 hrs under aerobic condition by MABA; type: functional; details: ATCC 6301, 24 h, read-out: MIC100
In short: (§3)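 Mid-log cultures at OD 0.5 were exposed to serial dilutions under aerobic conditions at 37 °C for 24 h. Resazurin was then added from a 0.08% stock for 1 h. MIC100 was the lowest concentration where the dye stayed blue (pink means growth). Absorbance was also read at 570 and 600 nm.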

[18] = system: Staphylococcus aureus; assay: Bactericidal activity against Staphylococcus aureus BAA 1683 incubated for 24 hrs under aerobic condition by MABA; type: functional; details: BAA 1683, 24 h
[19] = system: Escherichia coli; assay: Antibacterial activity against Escherichia coli ATCC 10798 incubated for 24 hrs under aerobic condition by MABA; type: functional; details: ATCC 10798, 24 h, read-out: MIC100; in short: as §3
[20] = system: Mycobacterium tuberculosis; assay: Bactericidal activity against non-replicating Mycobacterium tuberculosis CDC1551 expressing tdTomato infected in mouse J774A.1 cells at 2 times MIC up to 72 hrs by UV-Visible spectroscopic method; type: functional, organism-based
In short: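 J774A.1 macrophages are seeded at […] cells/well in DMEM and incubated overnight at 37 °C. They are infected with saline-washed Mtb CDC1551-tdTomato (10^6 bacteria, MOI ≈10), and extracellular bacteria are washed off with PBS. Treatment is at 2×MIC, with fluorescence emission read at 581 nm at 24, 48, 72 and 96 h. Survivors are confirmed by serial dilution and plating on 7H11.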

[21] = system: Staphylococcus aureus; assay: Bactericidal activity against Staphylococcus aureus incubated for 24 hrs under aerobic condition by MABA; type: functional
[22] = system: Bacillus subtilis; assay: Bactericidal activity against Bacillus subtilis ATCC 6051 incubated for 24 hrs under aerobic condition by MABA; type: functional; details: ATCC 6051, 24 h
[23] = system: Staphylococcus aureus; assay: Antibacterial activity against Staphylococcus aureus BAA 1683 incubated for 24 hrs under aerobic condition by MABA; type: functional; details: BAA 1683, 24 h, read-out: MIC100; in short: as §3
[24] = AUC (0 to infinity) in Balb/c mouse at 3 mg/kg, iv; type: ADME, organism-based; set-up: dose 3 mg/kg, route intravenous, time infinity; details: in vivo; in short: as §1
[25] = Half life in Balb/c mouse at 3 mg/kg, iv; type: ADME, organism-based; details: in vivo
In short: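 Single 3 mg/kg IV dose in three BALB/c mice; serum half-life is derived from the concentration–time profile.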

[26] = system: Mycobacterium tuberculosis; assay: Antibacterial activity against Mycobacterium tuberculosis Erdman infected in Balb/c mouse assessed as reduction in bacterial load in lungs at 100 mg/kg, po for 3 weeks starting from 10 days post infection measured on day 21 post infection; type: functional, Erdman = ATCC 35801
In short: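 Female BALB/c mice, 7–8 weeks old, are aerosol-infected with Mtb Erdman. From day 10 they receive oral gavage in water for three weeks, in groups of 5. Lungs and spleens are harvested at day 21 post-infection and plated for CFU. Efficacy is the log10 reduction in lung burden versus untreated (vehicle) controls.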

[27] = system: Mycobacterium tuberculosis; assay: Bactericidal activity against Mycobacterium tuberculosis H37Rv at 2 times MIC measured every 24 hrs up to 12 days by time kill assay relative to control; type: functional
In short: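 Mid-log H37Rv (OD 0.5) is diluted to OD 0.25 and exposed at MIC, 2×MIC or 4×MIC. Every 24 h cultures are diluted 10- to 10,000-fold and plated on 7H10/OADC agar. Plates are incubated 15 days at 37 °C before colony counts.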

CC[C@]1(C)C[C@@H](OC(=O)CSC(C)(C)CNC(=O)[C@H](N)CC(C)C)[C@]2(C)[C@H](C)CC[C@]3(CC[C@@H](O)[C@H]32)[C@@H](C)[C@@H]1O
Cmax [1]: 1910 ng/mL | MBC [2]: 1.56 µg/mL (≈ 2.68 µM) | half-life [3]: 10.5 h | Ratio [4]: 5.44 | F [5]: 27.6% | MIC [6]: 0.78 µg/mL (≈ 1.34 µM) | MBC [7]: > 25 µg/mL | selectivity ratio [8]: 30.1 | t1/2 [9]: > 1 h | MBC [10]: > 25 µg/mL | IC50 [11]: 25 µg/mL (≈ 42.9 µM) | MBC [12]: > 25 µg/mL | MBC [13]: > 25 µg/mL | MBC [14]: 25 µg/mL (≈ 42.9 µM) | inhibition [15]: Active | MIC [16]: > 25 µg/mL | MIC [17]: 25 µg/mL (≈ 42.9 µM) | MBC [18]: > 25 µg/mL | MIC [19]: 12.5 µg/mL (≈ 21.4 µM) | Activity [20]: Active | MBC [21]: 1.56 µg/mL (≈ 2.68 µM) | MBC [22]: > 25 µg/mL | MIC [23]: > 25 µg/mL | AUC(0-inf) [24]: 1050 ng·h/mL | half-life [25]: 9.98 h | log(activity) [26]: 0.2 | Activity [27]: 100%
